From ChEMBL document CHEMBL1145212, “Fluorinated diaryl sulfides as serotonin transporter ligands: synthesis, structure-activity relationship study, and in vivo evaluation of fluorine-18-labeled compounds as PET imaging agents” (J Med Chem, 2005)

Key:
Conditions in all cases: tested as the 18F-labelled form
Rattus norvegicus [1] = species on record: Rattus norvegicus; experiment: Regional uptake of [18F]AFA in thalamus of rat pretreated with compound citalopram; n=3; format: functional, organism-based
Method in brief: (§1)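 Male Sprague-Dawley rats, three per group, received blocker (2 mg/kg iv in saline) or saline only (controls) 10–15 min before about 20 µCi of tail-vein F-18 radioligand. Killed 60 min after tracer. Blood and brain regions weighed and gamma-counted. %ID/g was decay- and tail-corrected; mean ± SD.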

Rattus norvegicus [2] = species on record: Rattus norvegicus; experiment: Regional uptake of [18F]-AFA in striatum of rat pretreated with compound GBR-12935; n=3; format: functional, organism-based; method in brief: as §1
[3] = biological target: Sodium-dependent serotonin transporter (Rattus norvegicus) (UniProt P31652); experiment: Specific binding of [18F]AFA in rat striatum after GBR-12935 treatment; n=3; format: functional, tissue-based
Sodium-dependent serotonin transporter (Rattus norvegicus), sequence (P31652 whole entry): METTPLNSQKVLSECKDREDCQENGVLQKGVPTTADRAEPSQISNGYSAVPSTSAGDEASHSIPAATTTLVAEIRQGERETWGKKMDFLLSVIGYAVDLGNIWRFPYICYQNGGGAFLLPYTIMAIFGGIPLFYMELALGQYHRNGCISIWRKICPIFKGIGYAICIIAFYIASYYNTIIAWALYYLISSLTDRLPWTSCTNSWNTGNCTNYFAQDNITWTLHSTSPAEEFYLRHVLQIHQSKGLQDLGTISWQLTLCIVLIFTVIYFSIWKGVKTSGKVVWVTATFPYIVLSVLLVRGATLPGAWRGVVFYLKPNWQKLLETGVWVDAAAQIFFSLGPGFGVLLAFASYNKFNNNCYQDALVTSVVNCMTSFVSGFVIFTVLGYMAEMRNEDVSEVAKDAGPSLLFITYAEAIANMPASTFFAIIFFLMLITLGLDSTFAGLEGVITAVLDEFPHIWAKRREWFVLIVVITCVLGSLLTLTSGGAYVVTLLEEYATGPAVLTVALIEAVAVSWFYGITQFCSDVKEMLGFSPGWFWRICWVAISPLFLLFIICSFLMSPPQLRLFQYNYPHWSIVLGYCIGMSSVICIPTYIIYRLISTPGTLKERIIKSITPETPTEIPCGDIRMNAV
Method in brief: (§2)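 Rats, three per group, were pretreated iv with blocker at 2 mg/kg in saline, or with saline as control, 10–15 min before tail-vein F-18 radioligand (about 20 µCi). Killed at 60 min and regional %ID/g determined. Specific binding = (region activity − cerebellum activity)/cerebellum activity; mean ± SD.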

Rattus norvegicus [4] = species on record: Rattus norvegicus; experiment: Regional uptake of [18F]AFA in hypothalamus of rat pretreated with compound citalopram; n=3; format: functional, organism-based; method in brief: as §1
Rattus norvegicus [5] = species on record: Rattus norvegicus; experiment: Regional uptake of [18F]AFA in hippocampus of rat pretreated with compound 7f; n=3; format: functional, organism-based
Rattus norvegicus [6] = species on record: Rattus norvegicus; experiment: Regional uptake of [18F]-AFP in striatum of rat pretreated with compound 7f; n=3
Rattus norvegicus [7] = species on record: Rattus norvegicus; experiment: Regional uptake of [18F]AFA in striatum of rat pretreated with compound nisoxetine; n=3; format: functional, organism-based; method in brief: as §1
Rattus norvegicus [8] = species on record: Rattus norvegicus; experiment: Regional uptake of [18F]AFA in frontal cortex of rat pretreated with compound 7f; n=3; format: functional, organism-based
Rattus norvegicus [9] = species on record: Rattus norvegicus; experiment: Regional uptake of [18F]-AFA in hypothalamus of rat pretreated with compound nisoxetine; n=3; format: functional, organism-based; method in brief: as §1
[10] = biological target: Sodium-dependent serotonin transporter (Rattus norvegicus) (UniProt P31652); experiment: Specific binding of [18F]AFA in rat hippocampus after nisoxetine treatment; n=3; format: functional, tissue-based; method in brief: as §2
[11] = biological target: Sodium-dependent serotonin transporter (Rattus norvegicus) (UniProt P31652); experiment: Specific binding of [18F]-AFA in rat striatum after nisoxetine treatment; n=3; format: functional, tissue-based; method in brief: as §2
[12] = biological target: Sodium-dependent serotonin transporter (Rattus norvegicus) (UniProt P31652); experiment: Specific binding in rat hypothalamus at 10 min postinjection in vivo; format: functional, organism-based
Method in brief: (§3)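 Male Sprague-Dawley rats, n=3 per time point, received about 20 µCi of F-18 radioligand in saline iv by tail vein and were killed at 10–120 min. %ID/g was measured with decay and tail-residual correction. Hypothalamic specific binding = (%ID/g hypothalamus − %ID/g cerebellum)/%ID/g cerebellum; mean ± SD.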

[13] = biological target: Sodium-dependent serotonin transporter (Rattus norvegicus) (UniProt P31652); experiment: Specific binding of [18F]AFA in rat thalamus after nisoxetine treatment; n=3; format: functional, tissue-based; method in brief: as §2
[14] = biological target: Sodium-dependent serotonin transporter (Rattus norvegicus) (UniProt P31652); experiment: Specific binding of [18F]AFA in rat frontal cortex after nisoxetine treatment; n=3; format: functional, tissue-based; method in brief: as §2
[15] = biological target: Sodium-dependent serotonin transporter (Rattus norvegicus) (UniProt P31652); experiment: Specific binding of [18F]AFA in rat hypothalamus after citalopram treatment; n=3; format: functional, tissue-based; method in brief: as §2
Rattus norvegicus [16] = species on record: Rattus norvegicus; experiment: Regional uptake of [18F]AFA in striatum of rat pretreated with compound citalopram; n=3; format: functional, organism-based; method in brief: as §1
[17] = biological target: Sodium-dependent serotonin transporter (Rattus norvegicus) (UniProt P31652); experiment: Specific binding of [18F]-AFA in rat striatum after citalopram treatment; n=3; format: functional, tissue-based; method in brief: as §2
Rattus norvegicus [18] = species on record: Rattus norvegicus; experiment: Regional uptake of [18F]AFA in hippocampus of rat pretreated with compound citalopram; n=3; format: functional, organism-based; method in brief: as §1
Rattus norvegicus [19] = species on record: Rattus norvegicus; experiment: Regional uptake of [18F]AFA in frontal cortex of rat pretreated with compound citalopram; n=3; format: functional, organism-based; method in brief: as §1
[20] = biological target: Sodium-dependent serotonin transporter (Rattus norvegicus) (UniProt P31652); experiment: Specific binding of [18F]AFA in rat frontal cortex after citalopram treatment; n=3; format: functional, tissue-based; method in brief: as §2
Rattus norvegicus [21] = species on record: Rattus norvegicus; experiment: Regional uptake of [18F]AFP in thalamus of rat pretreated with compound 7f; n=3
[22] = biological target: Sodium-dependent serotonin transporter (Rattus norvegicus) (UniProt P31652); experiment: Specific binding in rat hypothalamus at 60 min postinjection in vivo; format: functional, organism-based; method in brief: as §3
[23] = biological target: Sodium-dependent serotonin transporter (Rattus norvegicus) (UniProt P31652); experiment: Specific binding in rat hypothalamus at 30 min postinjection in vivo; format: functional, organism-based; method in brief: as §3
[24] = biological target: Sodium-dependent serotonin transporter (Rattus norvegicus) (UniProt P31652); experiment: Specific binding of [18F]AFA in rat hippocampus after citalopram treatment; n=3; format: functional, tissue-based; method in brief: as §2

Specific binding [3]: 0.84 %ID/g
Specific binding [10]: 1.02 %ID/g
Specific binding [11]: 0.58 %ID/g
Specific binding [12]: 0.34 %ID/g
Specific binding [13]: 0.88 %ID/g
Specific binding [14]: 0.72 %ID/g
Specific binding [15]: 0.66 %ID/g
Specific binding [17]: 0.45 %ID/g
Specific binding [20]: 0.84 %ID/g
Specific binding [22]: 0.85 %ID/g
Specific binding [23]: 0.57 %ID/g
Specific binding [24]: 0.32 %ID/g
SMILES: CN(C)Cc1ccccc1Sc1ccc(CCCF)cc1N
Uptake (Rattus norvegicus [1]): 0.15 %ID/g
Uptake (Rattus norvegicus [2]): 0.17 %ID/g
Uptake (Rattus norvegicus [4]): 0.13 %ID/g
Uptake (Rattus norvegicus [5]): 0.08 %ID/g
Uptake (Rattus norvegicus [6]): 0.08 %ID/g
Uptake (Rattus norvegicus [7]): 0.13 %ID/g
Uptake (Rattus norvegicus [8]): 0.08 %ID/g
Uptake (Rattus norvegicus [9]): 0.15 %ID/g
Uptake (Rattus norvegicus [16]): 0.12 %ID/g
Uptake (Rattus norvegicus [18]): 0.11 %ID/g
Uptake (Rattus norvegicus [19]): 0.16 %ID/g
Uptake (Rattus norvegicus [21]): 0.1 %ID/g
